CHRM5 antagonist – blocks acetylcholine activation of human M5 receptor; P08912; CHO-hM5 cells, Fluo-8 calcium fluorescence, ACh EC80; inhibition, % at 3 µM; actives 0.59% (n = 360,000); AID 624040;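 active means inhibition above a per-plate cutoff, the mean of that plate's test compounds plus 3 SD, cut at about 27% in these data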
Target sequence (P08912 whole entry, looked up): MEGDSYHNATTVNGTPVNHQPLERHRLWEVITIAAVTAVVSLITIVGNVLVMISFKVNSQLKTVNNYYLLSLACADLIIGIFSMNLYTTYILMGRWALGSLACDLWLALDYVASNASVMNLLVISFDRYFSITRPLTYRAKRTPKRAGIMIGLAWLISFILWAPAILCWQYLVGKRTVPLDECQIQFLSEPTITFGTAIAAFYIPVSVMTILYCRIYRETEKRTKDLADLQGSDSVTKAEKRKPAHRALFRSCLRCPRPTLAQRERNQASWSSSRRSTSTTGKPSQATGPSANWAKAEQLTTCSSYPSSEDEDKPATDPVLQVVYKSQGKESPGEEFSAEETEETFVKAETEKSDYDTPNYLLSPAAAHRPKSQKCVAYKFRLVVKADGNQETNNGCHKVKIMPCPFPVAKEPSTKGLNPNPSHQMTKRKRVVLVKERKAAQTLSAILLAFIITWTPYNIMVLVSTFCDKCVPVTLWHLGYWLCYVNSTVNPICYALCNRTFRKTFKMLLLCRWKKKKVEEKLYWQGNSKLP
CHRM1 PAM – potentiates human M1 receptor response to acetylcholine; actives 0.088% (n = 360,000); activation, % at 3 µM; CHO-K1 hM1, Fluo-8 calcium fluorescence, ACh EC20; 0% = ACh EC20, 100% = maximal ACh; in the data active means activation above about 19%, passing the limit was not always enough
CHRM5 PAM – CHRM5 positive allosteric modulation | CHO-K1 hM5, Fluo-8 calcium, ACh EC20 PAM; 0% = ACh EC20, 100% = ACh EC100 | activation, % at 3 µM | actives 0.3% (n = 360,000);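 active means activation above the run cutoff, the mean activation of all test compounds plus 3 SD, cut at about 18% in these data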
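Replicates: One well per compound, no replicates | System: Human M5 receptor in CHO-K1 cells | Benchmarks: Low control EC20 acetylcholine (0%), high control EC100 acetylcholine (100%) | Probe or stimulus: Acetylcholine, EC20 level | Times: Fluo-8 loading 80 min at 37 °C plus 30 min room temperature | Signal: Intracellular calcium via Fluo-8 fluorescence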
CHRM5 agonist – CHRM5 agonism in calcium assay | P08912 | CHO-K1 hM5 cells, Fluo-8 calcium fluorescence; 0% DMSO wells, 100% maximal acetylcholine response | activation, % at 3 µM | actives 0.19% (n = 360,000);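 active means activation above the run's mean over test compounds plus 3 SD, cut at about 23% in these data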;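 further: signal is peak over basal fluorescence ratio across the kinetic read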
CHRM1 agonist – agonists of human M1 muscarinic receptor. P11229. CHO-K1 hM1, Fluo-8 calcium fluorescence, agonist mode; 0% DMSO, 100% acetylcholine EC100. activation, % at 3 µM. actives 0.33% (n = 360,000);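 active means activation above the run's mean compound activation plus 3 SD, cut at about 16% in these data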;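 further: peak over basal fluorescence ratio within a 140 s kinetic read after compound addition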
CHRM1 antagonist – antagonists of human M1 muscarinic receptor | P11229 | CHO-K1 hM1, Fluo-8 calcium fluorescence, ACh EC80 antagonist | inhibition, % at 3 µM | actives 1.3% (n = 360,000) | AID 588852;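 active means percent inhibition above its own plate's cutoff, namely the mean of that plate's compound wells plus 3 SD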;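 further: peak over basal fluorescence ratio during 140 s after agonist addition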
Numbers stand for hits; – = inactive; · = no result shown. Hits are enriched below; roughly 2% of the tested compounds scored in any of these assays.

SMILES | CHRM5 antagonist | CHRM1 PAM | CHRM5 PAM | CHRM5 agonist | CHRM1 agonist | CHRM1 antagonist
CCC(=O)N1CCN(c2ccc(NC(=S)NC(=O)COc3ccccc3)cc2)CC1 | – | – | – | – | – | 30.0
Cc1c(C(=O)NCCCN2CCCC2=O)oc2ccc(S(=O)(=O)N3CCOCC3)cc12 | – | – | – | – | – | –
Cc1ccc(S(=O)(=O)/N=C2/NC(=O)/C(=C/c3cc([N+](=O)[O-])ccc3O)S2)cc1 | – | – | – | 49 | 32 | –
COc1ccc(C2NN=C(c3ccc(C)cc3)S2)cc1 (centres undefined) | – | – | – | – | – | –
COC(/C(=N/O)c1ccc(Cl)cc1)c1ccccc1 (centres undefined) | 29.4 | – | – | – | – | 47.3
Cc1cccc(N(CC(=O)N2CCN(C)CC2)S(=O)(=O)c2ccccc2)c1 | – | – | – | – | – | –
CCNCCOC(c1ccccc1)c1ccccc1 | – | – | – | – | – | 26
COc1ccc(NC(=O)Nc2ccc(F)c(Cl)c2)cc1 | 35 | – | – | – | – | –
O=C(CCN1CCN(Cc2ccccc2)CC1)Nc1ccc(OCc2ccccc2)cc1 | – | – | – | – | – | 24
O=C(Nc1ccnn1C1CCN(Cc2cc(Cl)ccc2O)CC1)c1cccnc1 | – | – | – | – | – | 40
COc1nc(C)ccc1-c1noc(-c2ccco2)n1 | – | – | – | – | – | –
C[C@H]1CN([C@@H](C)CO)C(=O)CCCn2cc(nn2)CO[C@@H]1CN(C)C(=O)Nc1ccc(-c2cccs2)cc1 | – | – | – | – | – | –
CCN1CCCSC1=S | – | – | – | – | – | –
Cc1c2cnn(-c3ccccc3)c(=O)c2c(C)n1CCCC(=O)N1CCN(C2CCCCC2)CC1 | – | – | – | – | 38 | –
COc1ccc(N(CC(=O)NCc2ccc(Cl)cc2)S(=O)(=O)c2c(C)n[nH]c2C)cc1 | 29.6 | – | – | – | – | –
Cn1ccnc1C1CCCCN1Cc1nc(-c2ccc(Cl)cc2)no1 (centres undefined) | – | – | – | – | – | 32
O=C(Cn1c(=O)c2cccn2c2cccnc21)N1CCN(c2ccccc2F)CC1 | – | – | 24.9 | – | – | –
CCc1ccc(Cn2nnc(C(=O)Nc3ccc(OC)cc3OC)c2N)cc1 | – | – | – | – | 25 | –
COC(=O)CCCn1cc(CN2CC(N3CCN(Cc4cccc(C)c4)CC3)CS2(=O)=O)nn1 (centres undefined) | – | · | – | – | · | ·
O=[N+]([O-])c1ccc(NC(=S)NCCc2ccc(F)cc2)cc1 | 33 | – | – | – | – | 33
Cc1ccc(S(=O)(=O)N2[C@@H](Cc3ccccc3)CO[C@H]2CC(=O)c2cccc3ccccc23)cc1 | – | · | – | – | · | ·
O=C(NCCNC(=O)Nc1ccc(Cl)cc1)Nc1ccc(Cl)cc1 | – | – | – | – | – | –
Oc1ccc(/C=N/Nc2nc(-c3cccnc3)nc3ccccc23)c(O)c1 | – | – | – | – | – | –
CCc1nc2ccc(C(=O)Nc3cccc(NS(C)(=O)=O)c3)cn2c1N(CC)CCOC | – | – | – | – | – | –
Cc1nnsc1SCCNC(=O)Nc1ccc(Cl)cc1 | 32.2 | – | – | – | – | 36.6
SMILES | CHRM5 antagonist | CHRM1 PAM | CHRM5 PAM | CHRM5 agonist | CHRM1 agonist | CHRM1 antagonist
CCN1C(=O)c2cccc3c(N)ccc(c23)C1=O | 27 | – | – | 104 | 192 | 48
O=C(CNC(=O)c1cnccn1)Nc1ccc(F)c(F)c1F | – | – | 21 | – | – | –
CC(C)C#Cc1ccc2c(c1)O[C@@H](CN(C)S(=O)(=O)c1cn(C)cn1)[C@@H](C)CN([C@H](C)CO)S2(=O)=O | – | – | – | – | – | –
C/C(=N\Nc1ncnc2sc(C)c(C)c12)c1ccccn1 | – | – | 22 | – | – | –
CCN1CCN(C2CCCCC2NS(=O)(=O)c2ccccc2)CC1 (centres undefined) | – | – | – | – | – | 34
CC(O)C1CCC2C3CCC4CC(O)CCC4(C)C3C(=O)CC12C (centres undefined) | – | – | – | – | – | –
O=C(c1nn(Cc2ccccc2)c(=O)c2ccccc12)N1CCN(C/C=C/c2ccccc2)CC1 | – | – | – | – | – | 94.9
CCN(CC)CCOC(c1ccccc1)c1ccc(C)cc1 (centres undefined) | 75 | – | – | – | – | 96
O=C(NCCCN1CCOCC1)c1ccc(Sc2cccc(Cl)c2)c([N+](=O)[O-])c1 | – | – | – | – | – | 83
O=C(Nc1ccc2cn[nH]c2c1)c1c(Cl)cccc1Cl | – | – | – | – | – | –
O=C1C=C(c2n[nH]nc2-c2ccccc2)C[C@@H](c2ccc(F)cc2)C1 | – | – | – | – | – | –
CCCCCCCCN1C(=O)[C@H](CC(=O)N2CCCCC2)C[C@@]2(C(=O)OC)CCCCC=C12 | – | · | – | – | · | ·
COCCN(C(=O)CCC(=O)Nc1cc(C)on1)C(C(=O)NC1CCCC1)c1ccccc1F (centres undefined) | – | – | 28 | – | – | –
COc1cc(/C=C2\SC(=S)N(Nc3ccccc3)C2=O)ccc1O | 29 | – | – | 29 | 23 | –
COC(=O)c1ccc(CN2CCCC(CNC(=O)Cc3ccc(OC)cc3)C2)cc1 (centres undefined) | – | – | – | – | 30 | –
CCOC(=O)Cn1c(-c2ccccc2)cc(SC)c(C#N)c1=O | – | – | – | – | – | 51.7
CCCc1ccc2c(C(F)(F)F)cc(C(F)(F)F)cc2n1 | – | – | – | – | – | –
CC1(Oc2cccc(F)c2)CCN(Cc2csc3ccccc23)C1 (centres undefined) | – | – | – | – | – | –
Cc1nc(SCC(=O)NC2CCS(=O)(=O)C2)c2c3c(sc2n1)CCC3 (centres undefined) | – | – | – | – | – | –
CCC1NC(=O)c2cc3ccccc3cc2-n2c1nc1ccc(F)cc1c2=O (centres undefined) | – | – | – | – | – | –
CCOC(=O)c1sc2nc(NC(=O)C3CC3)sc2c1C | – | – | – | – | – | –
CN(C)CCOC(C1CCCCC1)C1CCCCC1 | – | – | – | – | – | 49
CCOc1ccc(S(=O)(=O)NCCC(=O)NC2CCN(Cc3ccccc3)CC2)cc1 | – | – | – | – | – | –

Bioassay records (PubChem BioAssay)
